# Test results published in ChEMBL document CHEMBL1255185, “Substituted 4-amino-1H-pyrazolo[3,4-d]pyrimidines as multi-targeted inhibitors of insulin-like growth factor-1 receptor (IGF1R) and members of ErbB-family receptor kinases” (Bioorg Med Chem Lett, 2010).
# Active and inactive are the calls of the source. The rule behind the calls is not given here.
# System: not listed separately
# Test: Tmax in po dosed C57BL/6 mouse
# Type: ADME, organism-based
# Conditions: in vivo
# Outline: (§1)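 Mouse oral PK used a 10 mg/kg dose. AUC is normalized to dose (per mg/kg), and F is oral bioavailability.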
row,Tmax [h],SMILES
1,3,CN1CCN([C@H]2CC[C@H](n3nc(-c4ccc(Nc5nc6cccc(Cl)c6o5)cc4)c4c(N)ncnc43)CC2)CC1

# System: not listed separately
# Test: Oral bioavailability in rat at 5 mg/kg
# Type: ADME, organism-based
# Conditions: in vivo
# Outline: (§2)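 Rat oral PK used a 5 mg/kg dose. AUC is normalized to dose (per mg/kg), and F is oral bioavailability.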
row,bioavailability [%],SMILES
1,30,CN1CCN([C@H]2CC[C@H](n3nc(-c4ccc(Nc5nc6cccc(Cl)c6o5)cc4)c4c(N)ncnc43)CC2)CC1

# System: not listed separately
# Test: Cmax in rat at 5 mg/kg, po
# Type: ADME, organism-based
# Set-up: dose 5 mg/kg, route oral
# Conditions: in vivo
# Outline: as §2
row,Cmax [nM],SMILES
1,160,CN1CCN([C@H]2CC[C@H](n3nc(-c4ccc(Nc5nc6cccc(Cl)c6o5)cc4)c4c(N)ncnc43)CC2)CC1

# System: not listed separately
# Test: Clearance in iv dosed C57BL/6 mouse
# Type: ADME, organism-based
# Conditions: in vivo
row,clearance [mL/min/kg],SMILES
1,31.8,CN1CCN([C@H]2CC[C@H](n3nc(-c4ccc(Nc5nc6cccc(Cl)c6o5)cc4)c4c(N)ncnc43)CC2)CC1

# System: Mus musculus
# Test: Inhibition of IGF1R phosphorylation in C57BL/6 mouse at 30 mg/kg, iv by Western blotting
# Type: functional
# Conditions: not given
# Outline: (§3)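 Female C57BL/6 mice were dosed iv with compound or vehicle; doses of 3, 10, 30 and 60 mg/kg were used. After 1 h, IGF-1 was given iv at 0.5 mg/kg, and mice were sacrificed 10 min later. Lung tissue was homogenized, and p-IGF1R and p-Akt were analyzed by Western blot. Drug levels in plasma and tissues were measured.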
row,SMILES,inhibition in vivo at 30 mg/kg [%]
1,CN1CCN([C@H]2CC[C@H](n3nc(-c4ccc(Nc5nc6cccc(Cl)c6o5)cc4)c4c(N)ncnc43)CC2)CC1,50

# Molecular target: T1, Insulin-like growth factor 1 receptor (Homo sapiens, UniProt P08069)
# Test: Inhibition of IGF1R phosphorylation in human MIAPaCa cells by ELISA
# Type: cell-based
# Conditions: not given
# Outline: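 Cellular IGF1R phosphorylation was read out in ELISA format in MiaPaCa human pancreatic carcinoma cells, which express both IGF1R and EGFR.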
# T1 sequence (P08069 31-736 limits assumed): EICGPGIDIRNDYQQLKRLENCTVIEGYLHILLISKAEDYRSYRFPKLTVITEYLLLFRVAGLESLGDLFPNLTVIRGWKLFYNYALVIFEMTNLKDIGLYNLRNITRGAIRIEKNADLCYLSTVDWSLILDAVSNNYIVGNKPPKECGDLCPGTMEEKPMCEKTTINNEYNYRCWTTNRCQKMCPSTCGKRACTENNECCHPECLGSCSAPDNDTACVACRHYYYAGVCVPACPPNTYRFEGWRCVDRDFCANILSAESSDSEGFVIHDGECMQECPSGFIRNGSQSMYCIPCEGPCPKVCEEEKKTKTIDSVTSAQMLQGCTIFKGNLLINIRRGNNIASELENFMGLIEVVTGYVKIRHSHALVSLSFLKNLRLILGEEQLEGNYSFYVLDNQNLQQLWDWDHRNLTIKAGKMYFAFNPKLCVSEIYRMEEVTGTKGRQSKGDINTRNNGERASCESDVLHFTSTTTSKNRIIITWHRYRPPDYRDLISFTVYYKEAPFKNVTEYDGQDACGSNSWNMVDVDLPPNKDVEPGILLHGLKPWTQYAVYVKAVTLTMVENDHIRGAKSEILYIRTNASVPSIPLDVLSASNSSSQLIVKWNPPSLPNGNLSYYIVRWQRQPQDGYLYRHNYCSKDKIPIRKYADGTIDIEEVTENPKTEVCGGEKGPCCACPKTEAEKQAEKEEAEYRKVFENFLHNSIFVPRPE
# T1 sequence (P08069 741-1367 limits assumed): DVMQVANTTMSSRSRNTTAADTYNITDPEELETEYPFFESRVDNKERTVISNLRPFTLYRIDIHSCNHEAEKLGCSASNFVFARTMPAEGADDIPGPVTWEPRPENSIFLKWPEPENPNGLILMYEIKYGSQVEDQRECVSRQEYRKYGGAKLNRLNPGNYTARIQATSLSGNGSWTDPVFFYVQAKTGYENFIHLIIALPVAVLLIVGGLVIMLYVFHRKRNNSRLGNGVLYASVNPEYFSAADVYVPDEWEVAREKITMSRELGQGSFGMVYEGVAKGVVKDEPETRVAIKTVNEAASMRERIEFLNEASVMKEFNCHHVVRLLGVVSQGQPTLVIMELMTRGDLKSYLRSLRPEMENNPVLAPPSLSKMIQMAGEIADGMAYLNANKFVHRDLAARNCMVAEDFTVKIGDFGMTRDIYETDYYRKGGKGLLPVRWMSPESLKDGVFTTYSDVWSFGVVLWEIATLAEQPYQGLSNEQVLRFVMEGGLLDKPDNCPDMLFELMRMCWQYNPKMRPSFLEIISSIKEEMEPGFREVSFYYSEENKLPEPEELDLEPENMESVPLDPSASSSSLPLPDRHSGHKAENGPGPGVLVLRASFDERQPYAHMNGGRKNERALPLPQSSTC
row,IC50 [nM],SMILES
1,65,CN1CCN([C@H]2C[C@@H](c3nc(-c4ccc5ccc(-c6ccccc6)nc5c4)c4c(N)nccn43)C2)CC1
2,207,CN1CCN([C@H]2CC[C@H](n3nc(-c4ccc(Nc5nc6cccc(Cl)c6o5)cc4)c4c(N)ncnc43)CC2)CC1
3,87,CN1CCN([C@H]2CC[C@H](n3nc(-c4ccc(Nc5nc6cccc(Cl)c6o5)c(F)c4)c4c(N)ncnc43)CC2)CC1

# System: Rattus norvegicus
# Test: Dose normalized AUC in po dosed rat
# Type: ADME, organism-based
# Conditions: in vivo
# Outline: as §2
row,AUC [ng·h/mL],SMILES
1,380,CN1CCN([C@H]2CC[C@H](n3nc(-c4ccc(Nc5nc6cccc(Cl)c6o5)cc4)c4c(N)ncnc43)CC2)CC1

# Molecular target: Epidermal growth factor receptor (Homo sapiens, UniProt P00533)
# Test: Inhibition of EGFR phosphorylation in human MIAPaCa cells by ELISA
# Type: cell-based
# Conditions: not given
# Epidermal growth factor receptor (Homo sapiens, UniProt P00533), sequence (P00533 whole entry): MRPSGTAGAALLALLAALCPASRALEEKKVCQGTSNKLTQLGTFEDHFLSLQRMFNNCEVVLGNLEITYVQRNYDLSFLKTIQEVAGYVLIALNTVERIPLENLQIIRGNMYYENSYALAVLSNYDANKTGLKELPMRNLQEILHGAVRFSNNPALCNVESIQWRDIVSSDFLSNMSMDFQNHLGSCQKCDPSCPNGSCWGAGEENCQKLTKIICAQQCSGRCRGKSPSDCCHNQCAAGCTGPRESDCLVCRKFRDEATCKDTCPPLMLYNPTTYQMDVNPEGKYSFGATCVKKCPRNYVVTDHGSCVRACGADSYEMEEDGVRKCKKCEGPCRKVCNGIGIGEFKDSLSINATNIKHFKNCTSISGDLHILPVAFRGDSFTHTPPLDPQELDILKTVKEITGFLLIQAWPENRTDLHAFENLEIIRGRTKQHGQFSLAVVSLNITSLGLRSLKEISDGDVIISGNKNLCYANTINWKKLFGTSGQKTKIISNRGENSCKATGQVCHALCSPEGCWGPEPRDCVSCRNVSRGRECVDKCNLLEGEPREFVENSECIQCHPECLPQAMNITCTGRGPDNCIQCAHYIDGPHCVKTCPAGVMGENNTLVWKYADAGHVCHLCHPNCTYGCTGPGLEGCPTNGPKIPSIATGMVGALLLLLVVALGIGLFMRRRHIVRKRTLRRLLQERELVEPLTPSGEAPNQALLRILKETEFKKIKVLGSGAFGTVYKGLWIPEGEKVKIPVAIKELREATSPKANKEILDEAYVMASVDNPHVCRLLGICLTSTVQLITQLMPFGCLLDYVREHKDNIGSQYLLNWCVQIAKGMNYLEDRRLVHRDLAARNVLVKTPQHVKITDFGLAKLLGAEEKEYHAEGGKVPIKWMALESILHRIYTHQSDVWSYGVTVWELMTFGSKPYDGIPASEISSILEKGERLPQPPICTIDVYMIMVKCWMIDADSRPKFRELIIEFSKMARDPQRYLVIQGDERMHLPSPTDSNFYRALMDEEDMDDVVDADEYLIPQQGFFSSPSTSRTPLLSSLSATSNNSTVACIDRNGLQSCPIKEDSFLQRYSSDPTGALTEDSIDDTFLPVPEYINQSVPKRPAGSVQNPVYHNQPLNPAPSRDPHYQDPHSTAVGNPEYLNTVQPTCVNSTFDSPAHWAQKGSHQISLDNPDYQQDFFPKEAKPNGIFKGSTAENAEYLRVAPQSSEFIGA
IC50 [nM],EC50 [nM],SMILES
> 30000,–,CN1CCN([C@H]2C[C@@H](c3nc(-c4ccc5ccc(-c6ccccc6)nc5c4)c4c(N)nccn43)C2)CC1
2300,> 1000,CN1CCN([C@H]2CC[C@H](n3nc(-c4ccc(Nc5nc6cccc(Cl)c6o5)cc4)c4c(N)ncnc43)CC2)CC1
2880,> 1000,CN1CCN([C@H]2CC[C@H](n3nc(-c4ccc(Nc5nc6cccc(Cl)c6o5)c(F)c4)c4c(N)ncnc43)CC2)CC1

# System: not listed separately
# Test: Oral bioavailability in C57BL/6 mouse at 10 mg/kg
# Type: ADME, organism-based
# Conditions: in vivo
# Outline: as §1
row,bioavailability [%],SMILES
1,20,CN1CCN([C@H]2CC[C@H](n3nc(-c4ccc(Nc5nc6cccc(Cl)c6o5)cc4)c4c(N)ncnc43)CC2)CC1

# Molecular target: T2, Receptor tyrosine-protein kinase erbB-2 (Homo sapiens, UniProt P04626)
# Test: Inhibition of ErbB2
# Conditions: not given
# T2 sequence (P04626 whole entry): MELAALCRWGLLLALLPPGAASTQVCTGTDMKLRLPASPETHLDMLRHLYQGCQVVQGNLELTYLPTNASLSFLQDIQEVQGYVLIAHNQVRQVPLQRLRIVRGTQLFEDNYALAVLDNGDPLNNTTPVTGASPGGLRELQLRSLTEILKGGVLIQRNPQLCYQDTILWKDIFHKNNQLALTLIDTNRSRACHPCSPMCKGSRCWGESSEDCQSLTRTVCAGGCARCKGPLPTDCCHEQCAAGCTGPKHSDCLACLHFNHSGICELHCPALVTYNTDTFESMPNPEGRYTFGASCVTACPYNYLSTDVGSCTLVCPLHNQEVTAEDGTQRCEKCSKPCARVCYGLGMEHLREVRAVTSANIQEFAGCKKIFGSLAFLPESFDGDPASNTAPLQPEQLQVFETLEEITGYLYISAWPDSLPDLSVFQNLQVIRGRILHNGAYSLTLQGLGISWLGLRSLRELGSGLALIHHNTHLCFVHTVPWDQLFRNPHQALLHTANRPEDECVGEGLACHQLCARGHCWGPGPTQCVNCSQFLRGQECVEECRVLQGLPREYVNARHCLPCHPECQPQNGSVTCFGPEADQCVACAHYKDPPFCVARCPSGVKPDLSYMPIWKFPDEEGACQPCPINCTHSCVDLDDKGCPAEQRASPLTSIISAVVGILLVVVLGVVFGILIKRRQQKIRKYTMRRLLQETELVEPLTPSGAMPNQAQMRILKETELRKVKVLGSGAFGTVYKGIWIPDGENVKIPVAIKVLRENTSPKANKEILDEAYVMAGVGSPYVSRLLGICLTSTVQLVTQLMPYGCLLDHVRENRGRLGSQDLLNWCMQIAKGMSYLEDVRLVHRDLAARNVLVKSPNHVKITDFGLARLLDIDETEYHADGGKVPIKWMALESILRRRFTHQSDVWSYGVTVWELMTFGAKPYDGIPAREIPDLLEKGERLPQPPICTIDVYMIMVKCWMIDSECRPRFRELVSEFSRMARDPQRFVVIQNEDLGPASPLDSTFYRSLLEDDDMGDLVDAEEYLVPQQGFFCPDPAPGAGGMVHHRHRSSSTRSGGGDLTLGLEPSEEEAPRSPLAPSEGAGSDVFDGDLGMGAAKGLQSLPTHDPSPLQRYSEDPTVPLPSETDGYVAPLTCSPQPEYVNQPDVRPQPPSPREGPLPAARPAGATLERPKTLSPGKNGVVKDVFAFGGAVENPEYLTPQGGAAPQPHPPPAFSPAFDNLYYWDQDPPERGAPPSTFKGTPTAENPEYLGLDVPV
row,SMILES,IC50 [nM]
1,Cc1cc(Cl)c2oc(Nc3ccc(-c4nn([C@H]5CC[C@@H](N6CCN(C)CC6)CC5)c5ncnc(N)c45)cc3)nc2c1,5230
2,Cc1cc(C)c2oc(Nc3ccc(-c4nn([C@H]5CC[C@@H](N6CCN(C)CC6)CC5)c5ncnc(N)c45)cc3F)nc2c1,4030

# Next, values leading:
row,IC50 [nM],SMILES
1,14.5,CN1CCC(N2CCC(n3nc(-c4ccc(Nc5nc6cccc(Cl)c6o5)cc4)c4c(N)ncnc43)CC2)CC1
2,7.5,CN1CCN([C@H]2CC[C@H](n3nc(-c4ccc(Nc5nc6cccc(Cl)c6o5)cc4)c4c(N)ncnc43)CC2)CC1
3,16,CN1CCN([C@H]2CC[C@H](n3nc(-c4ccc(Nc5nc6cccc(Cl)c6o5)c(F)c4)c4c(N)ncnc43)CC2)CC1

# System: not listed separately
# Test: Half life in iv dosed C57BL/6 mouse
# Type: ADME, organism-based
# Conditions: in vivo
row,half-life [h],SMILES
1,2.4,CN1CCN([C@H]2CC[C@H](n3nc(-c4ccc(Nc5nc6cccc(Cl)c6o5)cc4)c4c(N)ncnc43)CC2)CC1

# System: Mus musculus
# Test: Inhibition of AKT phosphorylation in C57BL/6 mouse at 30 mg/kg, iv by Western blotting
# Type: functional, organism-based
# Set-up: dose 30 mg/kg
# Conditions: not given
# Outline: as §3
row,SMILES,inhibition
1,CN1CCN([C@H]2CC[C@H](n3nc(-c4ccc(Nc5nc6cccc(Cl)c6o5)cc4)c4c(N)ncnc43)CC2)CC1,Active

# System: not listed separately
# Test: Cmax in C57BL/6 mouse at 10 mg/kg, po
# Type: ADME, organism-based
# Set-up: dose 10 mg/kg, route oral
# Conditions: in vivo
# Outline: as §1
row,Cmax [nM],SMILES
1,170,CN1CCN([C@H]2CC[C@H](n3nc(-c4ccc(Nc5nc6cccc(Cl)c6o5)cc4)c4c(N)ncnc43)CC2)CC1

# System: not listed separately
# Test: Clearance in iv dosed rat
# Type: ADME, organism-based
# Conditions: in vivo
row,clearance [mL/min/kg],SMILES
1,15.2,CN1CCN([C@H]2CC[C@H](n3nc(-c4ccc(Nc5nc6cccc(Cl)c6o5)cc4)c4c(N)ncnc43)CC2)CC1

# System: Rattus norvegicus
# Test: Dose normalized AUC in iv dosed rat
# Type: ADME, organism-based
# Conditions: in vivo
# Outline: (§4)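 Intravenous PK: AUC is normalized to dose and expressed per mg/kg.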
row,AUC [ng·h/mL],SMILES
1,1260,CN1CCN([C@H]2CC[C@H](n3nc(-c4ccc(Nc5nc6cccc(Cl)c6o5)cc4)c4c(N)ncnc43)CC2)CC1

# Molecular target: Epidermal growth factor receptor (Homo sapiens, UniProt P04626+P00533+Q15303+P21860)
# Test: Inhibition of EGFR L858 mutant
# Type: protein assay
# Conditions: not given
# Outline: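 Kinase inhibition was measured in a homogeneous time-resolved fluorescence assay. The EGFR enzyme construct carries the L858R activating mutation.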
row,SMILES,IC50 [nM]
1,Cc1cc(Cl)c2oc(Nc3ccc(-c4nn([C@H]5CC[C@@H](N6CCN(C)CC6)CC5)c5ncnc(N)c45)cc3)nc2c1,1130
2,Cc1cc(C)c2oc(Nc3ccc(-c4nn([C@H]5CC[C@@H](N6CCN(C)CC6)CC5)c5ncnc(N)c45)cc3F)nc2c1,2270

# Next, values leading:
row,IC50 [nM],SMILES
1,99,CN1CCC(N2CCC(n3nc(-c4ccc(Nc5nc6cccc(Cl)c6o5)cc4)c4c(N)ncnc43)CC2)CC1
2,31.5,CN1CCN([C@H]2CC[C@H](n3nc(-c4ccc(Nc5nc6cccc(Cl)c6o5)cc4)c4c(N)ncnc43)CC2)CC1
3,37,CN1CCN([C@H]2CC[C@H](n3nc(-c4ccc(Nc5nc6cccc(Cl)c6o5)c(F)c4)c4c(N)ncnc43)CC2)CC1

# Molecular target: T1, Insulin-like growth factor 1 receptor
# Test: Inhibition of IGF1R
# Conditions: not given
row,SMILES,IC50 [nM]
1,Cc1cc(Cl)c2oc(Nc3ccc(-c4nn([C@H]5CC[C@@H](N6CCN(C)CC6)CC5)c5ncnc(N)c45)cc3)nc2c1,348
2,Cc1cc(C)c2oc(Nc3ccc(-c4nn([C@H]5CC[C@@H](N6CCN(C)CC6)CC5)c5ncnc(N)c45)cc3F)nc2c1,160

# Continued, values first:
row,IC50 [nM],SMILES
1,108,CN1CCC(N2CCC(n3nc(-c4ccc(Nc5nc6cccc(Cl)c6o5)cc4)c4c(N)ncnc43)CC2)CC1
2,12.5,CN1CCN([C@H]2CC[C@H](n3nc(-c4ccc(Nc5nc6cccc(Cl)c6o5)cc4)c4c(N)ncnc43)CC2)CC1
3,7.5,CN1CCN([C@H]2CC[C@H](n3nc(-c4ccc(Nc5nc6cccc(Cl)c6o5)c(F)c4)c4c(N)ncnc43)CC2)CC1

# System: Mus musculus
# Test: Dose normalized AUC in po dosed C57BL/6 mouse
# Type: ADME, organism-based
# Conditions: in vivo
# Outline: as §1
row,AUC [ng·h/mL],SMILES
1,190,CN1CCN([C@H]2CC[C@H](n3nc(-c4ccc(Nc5nc6cccc(Cl)c6o5)cc4)c4c(N)ncnc43)CC2)CC1

# System: not listed separately
# Test: Tmax in po dosed rat
# Type: ADME, organism-based
# Conditions: in vivo
# Outline: as §2
row,Tmax [h],SMILES
1,8,CN1CCN([C@H]2CC[C@H](n3nc(-c4ccc(Nc5nc6cccc(Cl)c6o5)cc4)c4c(N)ncnc43)CC2)CC1

# Molecular target: T2, Receptor tyrosine-protein kinase erbB-2
# Test: Inhibition of ERBb2 phosphorylation in human BT474 cells by ELISA
# Type: cell-based, BT-474
# Conditions: not given
# Outline: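 ErbB2 phosphorylation was read out in ELISA format in BT474 human breast tumour cells, which highly express ErbB2.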
row,IC50 [nM],SMILES
1,> 30000,CN1CCN([C@H]2C[C@@H](c3nc(-c4ccc5ccc(-c6ccccc6)nc5c4)c4c(N)nccn43)C2)CC1
2,340,CN1CCN([C@H]2CC[C@H](n3nc(-c4ccc(Nc5nc6cccc(Cl)c6o5)cc4)c4c(N)ncnc43)CC2)CC1
3,362,CN1CCN([C@H]2CC[C@H](n3nc(-c4ccc(Nc5nc6cccc(Cl)c6o5)c(F)c4)c4c(N)ncnc43)CC2)CC1

# System: not listed separately
# Test: Half life in iv dosed rat
# Type: ADME, organism-based
# Conditions: in vivo
row,half-life [h],SMILES
1,8.4,CN1CCN([C@H]2CC[C@H](n3nc(-c4ccc(Nc5nc6cccc(Cl)c6o5)cc4)c4c(N)ncnc43)CC2)CC1

# System: Mus musculus
# Test: Dose normalized AUC in iv dosed C57BL/6 mouse
# Type: ADME, organism-based
# Conditions: in vivo
# Outline: as §4
row,AUC [ng·h/mL],SMILES
1,940,CN1CCN([C@H]2CC[C@H](n3nc(-c4ccc(Nc5nc6cccc(Cl)c6o5)cc4)c4c(N)ncnc43)CC2)CC1
